Reference: ChEMBL document CHEMBL1649441, “Potency and bactericidal activity of iclaprim against recent clinical gram-positive isolates” (2009)
≈ marks a conversion by molar mass, not a printed value.

Assays:
Assay type in all cases: functional
[1] = system: Streptococcus sp. 'group A'; assay: Antibacterial activity against Beta-hemolytic Streptococcus group A assessed as inhibition of bacterial growth at 0.06 ug/ml by CLSI broth microdilution method
Method in brief: (§1)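 Clinical isolates from skin/soft tissue, bloodstream and respiratory specimens were tested by broth microdilution per CLSI M7-A7 and M100-S18, with quality controls. Values are the number of isolates inhibited at each concentration, or MIC / percent susceptible. Highest concentration tested was 8 µg/ml for iclaprim and trimethoprim-sulfamethoxazole, and 64 µg/ml for trimethoprim.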

Enterococcus faecium [2] = assay: Antibacterial activity against Enterococcus faecium assessed as inhibition of bacterial growth at 8 ug/ml by CLSI broth microdilution method
[3] = system: Streptococcus sp. 'group A'; assay: Antibacterial activity against Beta-hemolytic Streptococcus group A assessed as inhibition of bacterial growth at 0.03 ug/ml by CLSI broth microdilution method; method in brief: as §1
Enterococcus faecalis [4] = assay: Antibacterial activity against Enterococcus faecalis assessed as inhibition of bacterial growth at >8 ug/ml by CLSI broth microdilution method; method in brief: as §1
Staphylococcus aureus [5] = assay: Antibacterial activity against Methicillin-sensitive Staphylococcus aureus by CLSI broth microdilution method
[6] = system: Streptococcus sp. 'group B'; assay: Antibacterial activity against Beta-hemolytic Streptococcus group B assessed as inhibition of bacterial growth at 2 ug/ml by CLSI broth microdilution method; method in brief: as §1
[7] = system: Streptococcus sp. 'group B'; assay: Antibacterial activity against Beta-hemolytic Streptococcus group B assessed as inhibition of bacterial growth at 8 ug/ml by CLSI broth microdilution method; method in brief: as §1
Staphylococcus aureus [8] = assay: Antibacterial activity against Methicillin-sensitive Staphylococcus aureus assessed as inhibition of bacterial growth at […] by CLSI broth microdilution method; parameters: Activity: scale not given: the % may be the effect or the level left; as to INH: tested at 0.25 µg/mL
[9] = system: Streptococcus sp. 'group B'; assay: (§2) Antibacterial activity against Beta-hemolytic Streptococcus group B assessed as inhibition of bacterial growth at […] by CLSI broth microdilution method
Enterococcus faecalis [10] = assay: Antibacterial activity against Enterococcus faecalis assessed as inhibition of bacterial growth at 2 ug/ml by CLSI broth microdilution method; method in brief: as §1
[11] = system: Streptococcus sp. 'group A'; assay: Antibacterial activity against Beta-hemolytic Streptococcus group A assessed as inhibition of bacterial growth at 0.5 ug/ml by CLSI broth microdilution method; method in brief: as §1
Enterococcus faecium [12] = assay: (§3) Antibacterial activity against Enterococcus faecium assessed as inhibition of bacterial growth at […] by CLSI broth microdilution method
Staphylococcus aureus [13] = assay: Antibacterial activity against Methicillin-sensitive Staphylococcus aureus assessed as inhibition of bacterial growth at 2 ug/ml by CLSI broth microdilution method
Enterococcus faecalis [14] = assay: Antibacterial activity against Enterococcus faecalis assessed as inhibition of bacterial growth at 0.5 ug/ml by CLSI broth microdilution method; method in brief: as §1
[15] = system: Streptococcus sp. 'group B'; assay: as §2; remark: listed apart in the source
Staphylococcus aureus [16] = assay: Antibacterial activity against Methicillin-resistant Staphylococcus aureus by CLSI broth microdilution method
[17] = system: Streptococcus sp. 'group A'; assay: Antibacterial activity against Beta-hemolytic Streptococcus group A assessed as inhibition of bacterial growth at […] by CLSI broth microdilution method
Staphylococcus aureus [18] = assay: Antibacterial activity against Methicillin-sensitive Staphylococcus aureus assessed as inhibition of bacterial growth at 0.03 ug/ml by CLSI broth microdilution method; parameters: Activity: scale not given: the % may be the effect or the level left
Method in brief: (§4)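 Recent clinical isolates from skin/soft tissue, bloodstream and respiratory specimens. Tested by broth microdilution per CLSI M7-A7 and M100-S18, with the appropriate quality controls. The thymidine content of the test medium was assessed to rule out artifactual inhibition.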

Enterococcus faecalis [19] = assay: Antibacterial activity against Enterococcus faecalis assessed as inhibition of bacterial growth at 0.03 ug/ml by CLSI broth microdilution method; method in brief: as §1
Staphylococcus aureus [20] = assay: Antibacterial activity against Methicillin-sensitive Staphylococcus aureus assessed as inhibition of bacterial growth at 1 ug/ml by CLSI broth microdilution method
Enterococcus faecium [21] = assay: as §3; remark: listed apart in the source
Enterococcus faecium [22] = assay: Antibacterial activity against Enterococcus faecium assessed as inhibition of bacterial growth at 0.5 ug/ml by CLSI broth microdilution method
Staphylococcus aureus [23] = assay: Antibacterial activity against Methicillin-resistant Staphylococcus aureus assessed as inhibition of bacterial growth at 1 ug/ml by CLSI broth microdilution method; method in brief: as §4
Staphylococcus aureus [24] = assay: Antibacterial activity against Methicillin-sensitive Staphylococcus aureus assessed as inhibition of bacterial growth at 4 ug/ml by CLSI broth microdilution method
Staphylococcus aureus [25] = assay: Antibacterial activity against Methicillin-sensitive Staphylococcus aureus assessed as inhibition of bacterial growth at 8 ug/ml by CLSI broth microdilution method; method in brief: as §4
[26] = system: Streptococcus sp. 'group B'; assay: Antibacterial activity against Beta-hemolytic Streptococcus group B assessed as inhibition of bacterial growth at 4 ug/ml by CLSI broth microdilution method; method in brief: as §1
Staphylococcus aureus [27] = assay: Antibacterial activity against Methicillin-resistant Staphylococcus aureus assessed as inhibition of bacterial growth at 2 ug/ml by CLSI broth microdilution method; method in brief: as §4
Enterococcus faecium [28] = assay: Antibacterial activity against Enterococcus faecium assessed as inhibition of bacterial growth at 0.06 ug/ml by CLSI broth microdilution method; method in brief: as §1
Enterococcus faecalis [29] = assay: Antibacterial activity against Enterococcus faecalis assessed as inhibition of bacterial growth at […] by CLSI broth microdilution method; also: tested at 0.25 µg/mL
[30] = system: Streptococcus sp. 'group B'; assay: Antibacterial activity against Beta-hemolytic Streptococcus group B assessed as inhibition of bacterial growth at 0.03 ug/ml by CLSI broth microdilution method; method in brief: as §1
Enterococcus faecalis [31] = assay: Antibacterial activity against Enterococcus faecalis by CLSI broth microdilution method
[32] = system: Streptococcus sp. 'group B'; assay: Antibacterial activity against Beta-hemolytic Streptococcus group B assessed as inhibition of bacterial growth at 1 ug/ml by CLSI broth microdilution method; method in brief: as §1
Staphylococcus aureus [33] = assay: Antibacterial activity against Methicillin-resistant Staphylococcus aureus assessed as inhibition of bacterial growth at […] by CLSI broth microdilution method
Enterococcus faecalis [34] = assay: Antibacterial activity against Enterococcus faecalis assessed as inhibition of bacterial growth at 4 ug/ml by CLSI broth microdilution method; method in brief: as §1
[35] = system: Streptococcus sp. 'group B'; assay: Antibacterial activity against Beta-hemolytic Streptococcus group B assessed as inhibition of bacterial growth at 0.06 ug/ml by CLSI broth microdilution method; method in brief: as §1
Enterococcus faecium [36] = assay: Antibacterial activity against Enterococcus faecium by CLSI broth microdilution method
Enterococcus faecalis [37] = assay: Antibacterial activity against Enterococcus faecalis assessed as inhibition of bacterial growth at 1 ug/ml by CLSI broth microdilution method; method in brief: as §1
Enterococcus faecalis [38] = assay: Antibacterial activity against Enterococcus faecalis assessed as inhibition of bacterial growth at 0.06 ug/ml by CLSI broth microdilution method; method in brief: as §1
[39] = system: Streptococcus sp. 'group A'; assay: Antibacterial activity against Beta-hemolytic Streptococcus group A assessed as inhibition of bacterial growth at 1 ug/ml by CLSI broth microdilution method; method in brief: as §1
[40] = system: Streptococcus sp. 'group B'; assay: Antibacterial activity against Beta-hemolytic Streptococcus group B assessed as inhibition of bacterial growth at 0.5 ug/ml by CLSI broth microdilution method; method in brief: as §1
[41] = system: Streptococcus sp. 'group A'; assay: Antibacterial activity against Beta-hemolytic Streptococcus group A assessed as inhibition of bacterial growth at 4 ug/ml by CLSI broth microdilution method; method in brief: as §1
Staphylococcus aureus [42] = assay: Antibacterial activity against Methicillin-resistant Staphylococcus aureus assessed as inhibition of bacterial growth at 0.06 ug/ml by CLSI broth microdilution method; method in brief: as §4

COc1cc(Cc2cnc(N)nc2N)c2c(c1OC)OC(C1CC1)C=C2 (configuration not stated)
inhibition at 0.06 µg/mL [1]: 99.3% | inhibition at 8 µg/mL (Enterococcus faecium [2]): 75.6% | inhibition at 0.03 µg/mL [3]: 94.9% | inhibition (INH) (Enterococcus faecalis [4]): 100% | MIC50 (Staphylococcus aureus [5]): 0.06 µg/mL (≈ 0.169 µM) | MIC90 (Staphylococcus aureus [5]): 0.12 µg/mL (≈ 0.339 µM) | inhibition at 2 µg/mL [6]: 100% | inhibition at 8 µg/mL [7]: 100% | inhibition at […] (Staphylococcus aureus [8]; Staphylococcus aureus): 98.5% | inhibition at […] [9]: 55.4% | inhibition at 2 µg/mL (Enterococcus faecalis [10]): 71.9% | inhibition at 0.5 µg/mL [11]: 100% | inhibition at […] (Enterococcus faecium [12]): 38% | inhibition at 2 µg/mL (Staphylococcus aureus [13]): 98.7% | inhibition at 0.5 µg/mL (Enterococcus faecalis [14]): 70.6% | inhibition at […] [15]: 91.2% | MIC50 (Staphylococcus aureus [16]): 0.06 µg/mL (≈ 0.169 µM) | MIC90 (Staphylococcus aureus [16]): 0.12 µg/mL (≈ 0.339 µM) | inhibition at […] [17]: 100% | inhibition at 0.03 µg/mL (Staphylococcus aureus [18]; Staphylococcus aureus): 6.1% | inhibition at 0.03 µg/mL (Enterococcus faecalis [19]): 63.9% | inhibition at 1 µg/mL (Staphylococcus aureus [20]): 98.7% | inhibition at […] (Enterococcus faecium [21]): 38.3% | inhibition at 0.5 µg/mL (Enterococcus faecium [22]): 39.3% | inhibition at 1 µg/mL (Staphylococcus aureus [23]): 93.8% | inhibition at 4 µg/mL (Staphylococcus aureus [24]): 99.9% | inhibition at 8 µg/mL (Staphylococcus aureus [25]): 100% | inhibition at 4 µg/mL [26]: 100% | inhibition at 2 µg/mL (Staphylococcus aureus [27]): 94.6% | inhibition at 0.06 µg/mL (Enterococcus faecium [28]): 37.6% | inhibition at […] (Enterococcus faecalis [29]): 70.6% | inhibition at 0.03 µg/mL [30]: 0.5% | MIC50 (Enterococcus faecalis [31]): 0.015 µg/mL (≈ 0.0423 µM) | MIC90 (Enterococcus faecalis [31]): 4 µg/mL (≈ 11.3 µM) | inhibition at 1 µg/mL [32]: 100% | inhibition at […] (Staphylococcus aureus [33]): 91.1% | inhibition at 4 µg/mL (Enterococcus faecalis [34]): 96.8% | inhibition at 0.06 µg/mL [35]: 5.4% | MIC50 (Enterococcus faecium [36]): 2 µg/mL (≈ 5.64 µM) | MIC90 (Enterococcus faecium [36]): > 8 µg/mL | inhibition at 1 µg/mL (Enterococcus faecalis [37]): 71% | inhibition at 0.06 µg/mL (Enterococcus faecalis [38]): 67.1% | inhibition at 1 µg/mL [39]: 100% | inhibition at 0.5 µg/mL [40]: 100% | inhibition at 4 µg/mL [41]: 100% | inhibition at 0.06 µg/mL (Staphylococcus aureus [42]): 69.6%

COc1cc(Cc2cnc(N)nc2N)cc(OC)c1OC [TRIMETHOPRIM]
inhibition at 0.06 µg/mL [1]: 8.6% | inhibition at 8 µg/mL (Enterococcus faecium [2]): 41.6% | inhibition at 0.03 µg/mL [3]: 0.8% | inhibition (INH) (Enterococcus faecalis [4]): 100% | MIC50 (Staphylococcus aureus [5]): 1 µg/mL (≈ 3.44 µM) | MIC90 (Staphylococcus aureus [5]): 1 µg/mL (≈ 3.44 µM) | inhibition at 2 µg/mL [6]: 89.2% | inhibition at 8 µg/mL [7]: 100% | Activity (Staphylococcus aureus [8]): 2.4% | inhibition at […] [9]: 0% | inhibition at 2 µg/mL (Enterococcus faecalis [10]): 67.7% | inhibition at 0.5 µg/mL [11]: 98.5% | inhibition at […] (Enterococcus faecium [12]): 36% | inhibition at 2 µg/mL (Staphylococcus aureus [13]): 97.8% | inhibition at 0.5 µg/mL (Enterococcus faecalis [14]): 62.9% | inhibition at […] [15]: 0.5% | MIC50 (Staphylococcus aureus [16]): 1 µg/mL (≈ 3.44 µM) | MIC90 (Staphylococcus aureus [16]): 2 µg/mL (≈ 6.89 µM) | inhibition at […] [17]: 45.9% | Activity (Staphylococcus aureus [18]): 0% | inhibition at 0.03 µg/mL (Enterococcus faecalis [19]): 0.6% | inhibition at 1 µg/mL (Staphylococcus aureus [20]): 90.2% | inhibition at […] (Enterococcus faecium [21]): 37.3% | inhibition at 0.5 µg/mL (Enterococcus faecium [22]): 37.6% | inhibition at 1 µg/mL (Staphylococcus aureus [23]): 88.5% | inhibition at 4 µg/mL (Staphylococcus aureus [24]): 98.5% | inhibition at 8 µg/mL (Staphylococcus aureus [25]): 98.7% | inhibition at 4 µg/mL [26]: 99.5% | inhibition at 2 µg/mL (Staphylococcus aureus [27]): 92.1% | inhibition at 0.06 µg/mL (Enterococcus faecium [28]): 30.4% | inhibition at […] (Enterococcus faecalis [29]): 56.5% | inhibition at 0.03 µg/mL [30]: 0% | MIC50 (Enterococcus faecalis [31]): 0.25 µg/mL (≈ 0.861 µM) | MIC90 (Enterococcus faecalis [31]): > 64 µg/mL | inhibition at 1 µg/mL [32]: 51% | inhibition at […] (Staphylococcus aureus [33]): 0.2% | inhibition at 4 µg/mL (Enterococcus faecalis [34]): 70% | inhibition at 0.06 µg/mL [35]: 0% | MIC50 (Enterococcus faecium [36]): 32 µg/mL (≈ 110 µM) | MIC90 (Enterococcus faecium [36]): > 64 µg/mL | inhibition at 1 µg/mL (Enterococcus faecalis [37]): 64.5% | inhibition at 0.06 µg/mL (Enterococcus faecalis [38]): 4.2% | inhibition at 1 µg/mL [39]: 99.5% | inhibition at 0.5 µg/mL [40]: 5.9% | inhibition at 4 µg/mL [41]: 100% | inhibition at 0.06 µg/mL (Staphylococcus aureus [42]): < 0.1%
